Measured values gathered from unrelated publications.
Target: Mitogen-activated protein kinase 10 (MAPK10, Homo sapiens, UniProt P53779)

Cn1cc(-c2cc(F)cc(N3CCn4c(cc5c4CCCC5)C3=O)c2CO)cc(Nc2ccc(N3CCN(C4COC4)CC3)cn2)c1=O  inhibition (enzyme activity; inhibitor; 0.1 µM): 5%
COc1ncccc1-c1cnn2ccc(N3CCN(C(=O)OC(C)C)CC3)nc12  remaining binding (binding; competition with immobilised ligand; 1 µM): 100%
Cn1cncc1[C@](O)(COc1ccc(C#N)cc1-c1ccc(OC(F)(F)F)cc1)c1ccc(C#N)cc1  remaining binding (cell-free assay; competition with immobilised ligand; 1 µM): 70%
Nc1ncc(-c2nc(N3CCOCC3)nc(N3CCOCC3)n2)c(C(F)F)n1  remaining binding (binding; competition with immobilised ligand; 10 µM): 90%
NC(=O)c1nc(Nc2ccccc2)sc1NC(=O)C1CCCCC1  remaining binding (cell-free assay; competition with immobilised ligand; 10 µM): 5.4%
COc1cc(Nc2ncc(F)c(Nc3ccc4c(n3)NC(=O)C(C)(C)O4)n2)cc(OC)c1OC  inhibition (binding; competition with immobilised ligand; 10 µM): 100%
O=c1[nH]c2ccccc2n1C1CCN(Cc2ccc(-c3[nH]c4cc5ncnc5cc4nc3-c3ccccc3)cc2)CC1  remaining signal (cell-free assay; 0.5 µM): 96%
Cc1nn(C)cc1-c1nc2c(N3CCN(Cc4ccc(Cl)cc4)CC3)c(Cl)cnc2[nH]1  remaining binding (binding; competition with immobilised ligand; 1 µM): 100%
N#CC1(c2ccccn2)CCN(Cc2cc(C(=O)O)c(=O)n3ccccc23)CC1  remaining binding (cell-free assay; competition with immobilised ligand; 1 µM): 82%
CC(C)(C)c1cc(C=C(C#N)C#N)cc(Br)c1O  remaining activity (enzyme activity; inhibitor; 0.5 µM): 92.5%
